What was measured:
Mus musculus [1] = test: Percent median survival time of mice injected with P388 leukemia, at a intravenous compound dose of 80 mg/kg
Mus musculus [2] = test: Long-term survivors among 7 mice infected with P388 leukemia, scored on day 60 at 320 mg/kg dose on day 1; assay type: functional
Procedure, shortened: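 B6D2F1 mice in groups of 6–7 received 10^6 P388 cells ip on day 0. Dihydrochloride salts dissolved in water were injected iv on day 1 or on days 1, 5 and 9, at three doses and then five. Read-outs were % T/C (median survival treated/control × 100) and long-term survivors on day 60, both at the optimal dose (no toxic death, weight loss <20%).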

Mus musculus [3] = test: Long-term survivors among 7 mice infected with B16 melanoma, scored on day 90 at 320 mg/kg dose on day 1; assay type: functional
L1210 = test: Inhibition of murine L1210 leukemia cell proliferation measured by the MTT assay; assay type: functional, cell-based; details: Mus musculus
Procedure, shortened: (§1)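 Murine L1210 leukemia and B16 melanoma cells were grown in RPMI 1640 with 10% fetal calf serum, 2 mM L-glutamine, penicillin/streptomycin and 10 mM HEPES (pH 7.4). Cells were exposed to nine serial drug dilutions in triplicate for about four doubling times (L1210 48 h, B16 96 h), then read by microculture tetrazolium (MTT) assay. IC50 is the concentration halving optical density versus untreated controls, averaged over ≥2 independent experiments.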

B16 = test: Inhibition of murine B16 melanoma cell proliferation measured by the MTT assay; assay type: functional, cell-based; details: Mus musculus
Procedure, shortened: as §1

Mus musculus [4] = test: Percent median survival time of mice injected with P388 leukemia, at a intravenous compound dose of 320 mg/kg
Mus musculus [5] = test: Percent median survival time of mice intraperitoneally injected with P388 leukemia was determined from tested at 80 mg/kg at day1 dose to that of control; assay type: functional; details: route intraperitoneal
Procedure, shortened: (§2)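 P388 leukemia in B6D2F1 mice (groups of 6–7), 10^6 cells inoculated ip on day 0. Dihydrochloride salts were dissolved in water and given iv on day 1 or on days 1, 5, 9. Three doses were tested, then five if active. %T/C = median survival treated/control × 100, reported at the optimal dose (no toxic death, weight loss <20%), from one or two representative experiments.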

Mus musculus [6] = test: Percent median survival time of mice intraperitoneally injected with P388 leukemia was determined from tested at 40 mg/kg at day1,5,9 dose to that of control; assay type: functional; details: route intraperitoneal
Procedure, shortened: as §2

Mus musculus [7] = test: Long-term survivors among 6 mice infected with P388 leukemia, scored on day 60 at 40 mg/kg dose; assay type: functional
Procedure, shortened: (§3)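 B6D2F1 mice in groups of 6–7 were inoculated ip on day 0 with 10^6 P388 cells. Dihydrochloride salts were dissolved in water and given iv on day 1 or on days 1, 5 and 9. Doses ranged from a low nontoxic dose to a toxic one. Long-term survivors were counted at day 60.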

Mus musculus [8] = test: Long-term survivors among 6 mice infected with P388 leukemia, scored on day 60 at 80 mg/kg dose; assay type: functional
Procedure, shortened: as §3

Mus musculus [9] = test: Percent median survival time of mice injected with B16 melanoma, at a intraperitoneal compound dose of 20 mg/kg
Mus musculus [10] = test: Long-term survivors among 6 mice infected with B16 melanoma, scored on day 90 at 10 mg/kg dose on day 1; assay type: functional
Mus musculus [11] = test: Long-term survivors among 6 mice infected with P388 leukemia, scored on day 60 at 10 mg/kg dose on day 1; assay type: functional
Procedure, shortened: as §3

Mus musculus [12] = test: Percent median survival time of mice injected with P388 leukemia, at a intravenous compound dose of 5 mg/kg
Mus musculus [13] = test: Percent median survival time of mice injected with B16 melanoma, at a intraperitoneal compound dose of 10 mg/kg
Mus musculus [14] = test: Percent median survival time of mice injected with P388 leukemia, at a subcutaneous compound dose of 10 mg/kg; assay type: functional
Mus musculus [15] = test: Long-term survivors among 7 mice infected with P388 leukemia, scored on day 90 at 20 mg/kg dose on day 1; assay type: functional
Mus musculus [16] = test: Long-term survivors among 7 mice infected with B16 melanoma, scored on day 90 at 20 mg/kg dose on day 1; assay type: functional
Mus musculus [17] = test: Percent median survival time of mice injected with P388 leukemia, at a subcutaneous compound dose of 20 mg/kg on day 1, 5, 9; assay type: functional
Mus musculus [18] = test: Long-term survivors among 12 mice infected with P388 leukemia, scored on day 60 at 20 mg/kg dose; assay type: functional
Procedure, shortened: as §3

Mus musculus [19] = test: Percent median survival time of mice intraperitoneally injected with P388 leukemia was determined from tested at 10 mg/kg at day1,5,9 dose to that of control; assay type: functional
Procedure, shortened: as §2

Mus musculus [20] = test: Long-term survivors among 13 mice infected with B16 melanoma, scored on day 90 at 0.3-0.6 mg/kg dose
Mus musculus [21] = test: Percent median survival time of mice injected with B16 melanoma, at a intraperitoneal compound dose of 0.3-0.6 mg/kg
Mus musculus [22] = test: Percent median survival time of mice intraperitoneally injected with P388 leukemia was determined from tested at 20 mg/kg at day1 dose to that of control; assay type: functional; details: route intraperitoneal
Procedure, shortened: as §2

Mus musculus [23] = test: Long-term survivors among 12 mice infected with P388 leukemia, scored on day 60 at 10 mg/kg dose; assay type: functional
Procedure, shortened: as §3

Mus musculus [24] = test: Percent median survival time of mice intraperitoneally injected with P388 leukemia was determined from tested at 80 mg/kg at day1,5,9 dose to that of control; assay type: functional; details: route intraperitoneal
Procedure, shortened: as §2

Mus musculus [25] = test: Long-term survivors among 12 mice infected with P388 leukemia, scored on day 60 at 80 mg/kg dose; assay type: functional
Procedure, shortened: as §3

Mus musculus [26] = test: Long-term survivors among 12 mice infected with P388 leukemia, scored on day 60 at 320 mg/kg dose; assay type: functional
Procedure, shortened: as §3

Cc1c2ccnc(C(=O)NCCN(C)C)c2cc2c3cc(OC(=O)CCC(NC(=O)OC(C)(C)C)C(=O)O)ccc3n(C)c12 (stereo not given)
T/C (Mus musculus [1]): >614% | LTS (Mus musculus [2]): 0 | LTS (Mus musculus [3]): 0 | IC50 (L1210): 89.3 nM | IC50 (B16): 4 nM | T/C (Mus musculus [4]): >614%

Cc1c2ccnc(C(=O)NCCN(C)C)c2cc2c3cc(OC(=O)N(C)C)ccc3n(C)c12
T/C (Mus musculus [5]): 124% | T/C (Mus musculus [6]): 119% | IC50 (L1210): 1850 nM | LTS (Mus musculus [7]): 0 | IC50 (B16): 2670 nM | LTS (Mus musculus [8]): 0 | T/C (Mus musculus [9]): 161%

Cc1c2ccnc(C(=O)NCCN(C)C)c2cc2c3cc(OC(=O)CCC(=O)OCc4ccccc4)ccc3n(C)c12
LTS (Mus musculus [10]): 1 | LTS (Mus musculus [11]): 0 | T/C (Mus musculus [12]): 96% | IC50 (L1210): 47.4 nM | T/C (Mus musculus [13]): 169% | IC50 (B16): 9.9 nM | T/C (Mus musculus [14]): 111%

CCOCCC(=O)Oc1ccc2c(c1)c1cc3c(C(=O)NCCN(C)C)nccc3c(C)c1n2C
IC50 (L1210): 5.7 nM | T/C (Mus musculus [13]): 157% | IC50 (B16): 3 nM | LTS (Mus musculus [15]): 0 | LTS (Mus musculus [16]): 0 | T/C (Mus musculus [17]): 222%

Cc1c(O)ccc2c1c1cc3c(C(=O)NCCN(C)C)nccc3c(C)c1n2C
LTS (Mus musculus [18]): 0 | T/C (Mus musculus [19]): 223% | LTS (Mus musculus [20]): 0 | T/C (Mus musculus [21]): 144% | IC50 (L1210): 3.5 nM | T/C (Mus musculus [22]): 211% | IC50 (B16): 0.2 nM | LTS (Mus musculus [23]): 0

Cc1c2ccnc(C(=O)NCCN(C)C)c2cc2c3cc(OC(=O)OCCCC(=O)O)ccc3n(C)c12
T/C (Mus musculus [24]): >600% | LTS (Mus musculus [25]): 7 | IC50 (L1210): 64 nM | IC50 (B16): 4.8 nM | T/C (Mus musculus [9]): 167% | LTS (Mus musculus [26]): 8

Reference: ChEMBL document CHEMBL1132144, “Synthesis of 9-O-substituted derivatives of 9-hydroxy-5, 6-dimethyl-6H-pyrido[4,3-b]carbazole-1-carboxylic acid (2-(dimethylamino)ethyl)amide and their 10- and 11-methyl analogues with improved antitumor activity” (J Med Chem, 1999)
